In ChEMBL document CHEMBL2157988, “Isolation, characterization and cytotoxic activity of benzophenone glucopyranosides from Mahkota Dewa (Phaleria macrocarpa (Scheff.) Boerl)” (Bioorg Med Chem Lett, 2012):
pIC50: −log10 of the molar value. Activity calls are given as the source filed them. The rule behind the calls is not given here.

What was measured:
Format in all cases: functional, cell-based
[1] = Cytotoxicity against human EC109 cells after 72 hrs by SRB assay; details: ECa-109, 72 h
In short: (§1)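 Cells in DMEM with 10% FBS and 1% penicillin/streptomycin; log-phase cells trypsinized and seeded at 5000 cells/well. DMSO stocks diluted 1000-fold in medium (<0.1% DMSO); final 100 down to 1.5625 μM in twofold steps, 72 h. Fixed with 50% TCA, stained 0.4% SRB, solubilized in 10 mM Tris base pH 10.5, OD 515 nm; IC50 calculated.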

[2] = Cytotoxicity against human EC9706 cells after 72 hrs by SRB assay; details: EC9706, 72 h; in short: as §1
MGC-803 [3] = assay: Cytotoxicity against human MGC803 cells after 72 hrs by SRB assay; details: MGC-803, 72 h; in short: as §1
PC-3 = assay: Cytotoxicity against human PC3 cells after 72 hrs by SRB assay; details: PC-3, 72 h; in short: as §1
MGC-803 [4] = assay: Cytotoxicity against human L-NAC-pretreated MGC803 cells incubated 2 hr post-L-NAC addition measured after 72 hrs by SRB assay
In short: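 MGC-803 cells in DMEM/10% FBS, seeded 5000 cells/well, preincubated with or without 5 mM L-NAC (ROS scavenger) for 2 h before compound addition. Compound final 100 to 1.5625 μM (twofold series, <0.1% DMSO), 72 h. SRB readout after TCA fixation, OD 515 nm; IC50 (50% cell death) calculated.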

COc1cccc(COc2ccc(C(=O)c3c(OCc4cccc(OC)c4)cc(OC)cc3O[C@@H]3O[C@H](CO)[C@@H](O)[C@H](O)[C@H]3O)cc2)c1
pIC50 [1]: 4.91 | pIC50 [2]: 4.68 | pIC50 (MGC-803 [3]): 4.74 | pIC50 (PC-3): 5.16

C=CCOc1ccc(C(=O)c2c(OCC=C)cc(OC)cc2O[C@@H]2O[C@H](CO)[C@@H](O)[C@H](O)[C@H]2O)cc1
pIC50 [1]: < 4.00 | pIC50 [2]: < 4.00 | pIC50 (MGC-803 [3]): < 4.00 | pIC50 (PC-3): < 4.00

COc1cc(OCCCBr)c(C(=O)c2ccc(OCc3ccccc3)cc2)c(OCc2ccccc2)c1
pIC50 [1]: < 4.00 | pIC50 [2]: < 4.00 | pIC50 (MGC-803 [3]): < 4.00 | pIC50 (PC-3): < 4.00

COc1cc(OCc2ccccc2)c(C(=O)c2ccc(OCc3ccccc3)cc2)c(O[C@@H]2O[C@H](CO)[C@@H](O)[C@H](O)[C@H]2O)c1
pIC50 [1]: 4.64 | pIC50 [2]: 4.39 | pIC50 (MGC-803 [3]): 4.35 | pIC50 (PC-3): 4.54

COc1cc(O)c(C(=O)c2ccc(OCc3ccccc3)cc2)c(OCc2ccccc2)c1
pIC50 [1]: < 4.00 | pIC50 [2]: < 4.00 | pIC50 (MGC-803 [3]): < 4.00 | pIC50 (PC-3): < 4.00

COc1cc(OC(=O)c2ccccc2)c(C(=O)c2ccc(OC(=O)c3ccccc3)cc2)c(O[C@@H]2O[C@H](COC(=O)c3ccccc3)[C@@H](OC(=O)c3ccccc3)[C@H](OC(=O)c3ccccc3)[C@H]2OC(=O)c2ccccc2)c1
pIC50 [1]: < 4.00 | pIC50 [2]: < 4.00 | pIC50 (MGC-803 [3]): < 4.00 | pIC50 (PC-3): < 4.00

COc1cc(OCC2CO2)c(C(=O)c2ccc(OCC3CO3)cc2)c(O[C@@H]2O[C@H](CO)[C@@H](O)[C@H](O)[C@H]2O)c1 (stereo partly drawn)
pIC50 [1]: < 4.00 | pIC50 [2]: < 4.00 | pIC50 (MGC-803 [3]): < 4.00 | pIC50 (PC-3): < 4.00

COc1cc(O)c(C(=O)c2ccc(O)cc2)c(O[C@@H]2O[C@H](CO)[C@@H](O)[C@H](O)[C@H]2O)c1 [MAHKOSIDE A]
pIC50 [1]: < 4.00 | pIC50 [2]: < 4.00 | pIC50 (MGC-803 [3]): < 4.00 | pIC50 (PC-3): < 4.00

CCCC(=O)OC[C@H]1O[C@@H](Oc2cc(OC)cc(OC(=O)CCC)c2C(=O)c2ccc(OC(=O)CCC)cc2)[C@H](OC(=O)CCC)[C@@H](OC(=O)CCC)[C@@H]1OC(=O)CCC
pIC50 [1]: < 4.00 | pIC50 [2]: < 4.00 | pIC50 (MGC-803 [3]): < 4.00 | pIC50 (PC-3): < 4.00

CCCCOc1ccc(C(=O)c2c(OCCCC)cc(OC)cc2O[C@@H]2O[C@H](CO)[C@@H](O)[C@H](O)[C@H]2O)cc1
pIC50 [1]: 4.54 | pIC50 [2]: 4.38 | pIC50 (MGC-803 [3]): 4.31 | pIC50 (PC-3): 4.49

COc1cc(OCCCBr)c(C(=O)c2ccc(OCCCBr)cc2)c(O[C@@H]2O[C@H](CO)[C@@H](O)[C@H](O)[C@H]2O)c1
pIC50 [1]: 4.64 | pIC50 [2]: 4.51 | pIC50 (MGC-803 [3]): 4.27 | pIC50 (PC-3): 4.40

CCOc1ccc(C(=O)c2c(OCC)cc(OC)cc2O[C@@H]2O[C@H](CO)[C@@H](O)[C@H](O)[C@H]2O)cc1
pIC50 [1]: < 4.00 | pIC50 [2]: < 4.00 | pIC50 (MGC-803 [3]): < 4.00 | pIC50 (PC-3): < 4.00

COc1cc(OC(=O)c2ccc(Cl)cc2)c(C(=O)c2ccc(OC(=O)c3ccc(Cl)cc3)cc2)c(O[C@@H]2O[C@H](COC(=O)c3ccc(Cl)cc3)[C@@H](OC(=O)c3ccc(Cl)cc3)[C@H](OC(=O)c3ccc(Cl)cc3)[C@H]2OC(=O)c2ccc(Cl)cc2)c1
pIC50 [1]: < 4.00 | pIC50 [2]: < 4.00 | pIC50 (MGC-803 [3]): < 4.00 | pIC50 (PC-3): < 4.00

COc1cc(OCCCN2CCCCC2)c(C(=O)c2ccc(OCc3ccccc3)cc2)c(OCc2ccccc2)c1
pIC50 [1]: 5.29 | pIC50 [2]: 5.30 | pIC50 (MGC-803 [3]): 5.51 | pIC50 (PC-3): 5.46 | Activity (MGC-803 [4]): Active

COc1cc(OC(C)=O)c(C(=O)c2ccc(OC(C)=O)cc2)c(O[C@@H]2O[C@H](COC(C)=O)[C@@H](OC(C)=O)[C@H](OC(C)=O)[C@H]2OC(C)=O)c1
pIC50 [1]: 4.30 | pIC50 [2]: 4.07 | pIC50 (MGC-803 [3]): 4.33 | pIC50 (PC-3): 4.47

COc1cc(OC)c(C(=O)c2ccc(O)cc2)c(O[C@@H]2O[C@H](CO)[C@@H](O)[C@H](O)[C@H]2O)c1
pIC50 [1]: < 4.00 | pIC50 [2]: < 4.00 | pIC50 (MGC-803 [3]): < 4.00 | pIC50 (PC-3): < 4.00

COc1ccc(COc2ccc(C(=O)c3c(OCc4ccc(OC)cc4)cc(OC)cc3O[C@@H]3O[C@H](CO)[C@@H](O)[C@H](O)[C@H]3O)cc2)cc1
pIC50 [1]: 4.77 | pIC50 [2]: 4.69 | pIC50 (MGC-803 [3]): 4.55 | pIC50 (PC-3): 4.93

COc1cc(O)c(C(=O)c2ccc(O)cc2)c(O[C@@H]2O[C@H](COC(C)=O)[C@@H](O)[C@H](O)[C@H]2O)c1 [MAHKOSIDE B]
pIC50 [1]: < 4.00 | pIC50 [2]: < 4.00 | pIC50 (MGC-803 [3]): < 4.00 | pIC50 (PC-3): < 4.00
